The list is not random: actives were taken first. Their share in the collection is about 3.5%.
ERAP1 inh: ERAP1 (human) enzyme inhibition; recombinant ERAP1, Leu-AMC fluorescence, 60 min; inhibition, % at 10.7 µM; 340,000 tested, 0.15% active;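 active = mean replicate inhibition of at least 30%, or all replicates individually reaching that 30% level; inactive = mean below 30% and not every replicate reaching it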;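 also: 0% = neutral control wells and 100% = L-leucinethiol positive control wells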
Target sequence (Q9NZ08 whole entry, looked up): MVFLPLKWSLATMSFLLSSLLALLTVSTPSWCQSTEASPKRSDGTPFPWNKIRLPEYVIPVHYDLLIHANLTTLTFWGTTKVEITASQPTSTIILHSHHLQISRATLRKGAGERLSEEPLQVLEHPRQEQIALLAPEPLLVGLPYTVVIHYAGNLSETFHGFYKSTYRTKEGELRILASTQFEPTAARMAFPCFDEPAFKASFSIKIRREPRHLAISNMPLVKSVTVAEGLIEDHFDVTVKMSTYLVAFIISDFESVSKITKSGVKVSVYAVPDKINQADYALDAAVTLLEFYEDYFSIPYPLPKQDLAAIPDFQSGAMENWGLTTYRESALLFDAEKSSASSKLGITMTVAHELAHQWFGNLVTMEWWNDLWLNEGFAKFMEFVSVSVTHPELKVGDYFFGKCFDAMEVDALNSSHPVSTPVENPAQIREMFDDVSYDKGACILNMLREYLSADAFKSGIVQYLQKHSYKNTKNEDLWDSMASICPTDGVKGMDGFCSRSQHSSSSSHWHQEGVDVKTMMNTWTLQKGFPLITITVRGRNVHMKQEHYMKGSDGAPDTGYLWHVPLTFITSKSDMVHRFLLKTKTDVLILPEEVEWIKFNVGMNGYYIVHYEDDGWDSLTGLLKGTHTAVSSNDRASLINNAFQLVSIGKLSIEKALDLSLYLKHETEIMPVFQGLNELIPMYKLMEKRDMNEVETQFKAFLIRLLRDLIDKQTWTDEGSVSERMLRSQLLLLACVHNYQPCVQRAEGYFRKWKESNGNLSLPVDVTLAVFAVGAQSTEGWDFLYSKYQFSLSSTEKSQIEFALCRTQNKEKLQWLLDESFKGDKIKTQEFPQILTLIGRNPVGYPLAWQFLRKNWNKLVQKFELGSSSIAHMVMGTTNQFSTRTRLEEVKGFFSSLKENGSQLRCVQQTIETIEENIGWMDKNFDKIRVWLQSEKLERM
Cneo AK release: causes C. neoformans cell lysis. adenylate kinase release luminescence, 4 h; normalised: neutral wells 0, clomiphene wells 100. lysis activity, % at 15 µM. 360,000 tested, 0.2% active. AID 651654;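 active = mean lysis activity across replicates of at least 80%, whatever share of replicates individually reach that level; inactive = mean lysis activity below 80%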
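read-out = cell lysis signal | test system = log-phase Cryptococcus neoformans yeast cells | input = cells at 5 × 10^6 per mL | medium = fresh YPD growth medium | signal = luminescent adenylate kinase detection reagent | timing = 4 h at 37 °C static, read 1 h later | dosing = single dose | controls = Clomiphene as positive lysis control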
PGC1a acetyl inh: lowers PGC1a acetylation signal in U2OS cells. AlphaScreen anti-acetyl-lysine; with virally co-expressed GCN5 acetyltransferase. inhibition, % at 15.6 µM. 350,000 tested, 0.17% active. AID 651687;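 active = every replicate shows inhibition of at least 40%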;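 also: 0% = neutral control wells and 100% = positive control wells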
FGF22 binding: FGF22 (human) thermal shift binding; Q9HCT0; recombinant FGF22 thermal shift, SYPRO orange fluorescence; percent of sucrose octasulfate shift, DMSO zero; activity (Tm shift, normalised), % at 9.99 µM; 340,000 tested, 1.5% active; AID 651658;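 active = mean Tm shift, scaled 0 neutral to 100 positive control, at about 1.3% or above, every replicate too, limit read from the data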
Env fusion inh: HIV envelope-mediated fusion inhibition; HeLa-JRFL Env/CEM21 cell fusion, luciferase; inhibition, % at 12.3 µM; 360,000 tested, 1.1% active; AID 651610;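 active = mean replicate inhibition score of at least 50 and every replicate individually at or above 50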;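 also: 0% = plate neutral controls and 100% = maraviroc near 300 nM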
rRNA inh HTS: inhibitors of bacterial rRNA selective over humanized ribosomes. E. coli WT GFP vs humanized-ribosome RFP mutants, fluorescence, 24 h; active compounds read low; DMSO median 0, no signal -100. GFP signal change (wild-type ribosome), % (no concentration beside the values). 350,000 tested, 1.6% active. AID 720706;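 active = significant combined selectivity score with lowered wild-type GFP, culture density cut under 30%, mutant RFP and density less affected; inactive = any of these conditions unmet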
Numbers without * were called inactive; i = inactive; ? = inconclusive; . = no result given; [ ] = dose if it differs, or a comment.

SMILES | ERAP1 inh | Cneo AK release | PGC1a acetyl inh | FGF22 binding | Env fusion inh | rRNA inh HTS
O=C(Nc1cc(-c2ccccc2)sc1C(=O)O)c1cccc(F)c1 | 0.9 | -2.5 | 16.3 | . | -0.7 | -53.5
Cc1ccc(S(=O)(=O)Nc2ccc3cn[nH]c3c2)cc1 | 0.1 | 0.7 | 16.8 | 0.0 | 9.5 | -12.2
COc1ccc(/C(O)=C2/C(=O)C(=O)N(c3ncccn3)C2c2ccc(C(C)(C)C)cc2)cc1 (stereo not given) | 2.0 | . | . | 0.0 | 15.4 | 11.8
COc1cccc(C(=O)NCC(c2cccs2)N2CCOCC2)c1 (stereo not given) | 0.4 | -0.3 | -2.5 | 0.5 | . | 2.8
COc1ccc(OCCCN2CCC(C(O)(c3ccccc3)c3ccccc3)CC2)cc1 | 1.3 | . | . | -0.1 | 7.1 | -56.2
CC(=O)N1CCN(CC(=O)Nc2ccc3c(c2)CCC3)CC1 | -2.8 | . | . | 44.5* | 23.7 | 13.1
CS(=O)(=O)N(Cc1ccc(Cl)cc1)c1ccc(C(=O)NCCC2=CCCCC2)cc1 | . | 1.1 | -3.5 | . | 85.3* | .
CCN(CC)S(=O)(=O)c1ccc(N2CCOCC2)c(NC(=O)c2ccco2)c1 | 2.6 | -4.8 | 3.2 | -0.2 | 58.1* | -8.6
O=C(CN1CCC(C(=O)c2cccc(F)c2)CC1)NCc1cccs1 | 1.7 | . | -49.4 | 43.2* | 9.1 | .
Cc1cc2c(c(=O)o1)[C@@]1(C(=O)N(C)c3ccc([N+](=O)[O-])cc31)C1=C(CCCC1=O)O2 | -1.0 | . | . | 41.5 | -42.4 | -4.8
O=C(c1ccc(C(F)(F)F)cc1)C1CCCN(C(=O)CN2CCCC2=O)C1 (stereo not given) | 3.7 | -0.3 | -5.1 | 43.1* | 8.9 | 9.8
CCOC(=O)c1cc(-c2cccnc2)nn1-c1ccccc1C | -3.9 | -1.8 | -10.9 | 43.5* | 4.7 | -5.5
COc1ccc(C(=O)On2c(-c3ccc(Br)cc3)nc3ccccc3c2=O)cc1 | -5.4 | -1.2 | -2.2 | 0.6 | 8.0 | -40.4
COc1ccc(C(=O)Nc2cccc(/C=C(\CCC(=O)O)c3nc4ccccc4s3)c2)cc1 | 0.1 | -1.7 | 3.3 | 0.3 | -9.2 | -18.8
COc1ccc(CCN(C)C(=O)CCNC(=O)c2ccc(Br)cc2)cc1OC | -2.9 | 11.7 | . | -0.2 | 6.9 | 4.4
CC(C)(C)c1ccc(S(=O)(=O)NCC2CCCO2)cc1 (stereo not given) | 3.2 | 5.0 | 14.2 | -0.1 | -3.4 | -10.2
O=C(C[n+]1cccc(CNC(=O)c2ccc(OC(F)F)cc2)c1)Nc1ccc(F)cc1 | 8.0 | . | . | 0.1 | -38.1 | -18.6*
C[C@H]1CN([C@@H](C)CO)C(=O)c2cccc(NS(=O)(=O)c3ccc(Cl)cc3)c2O[C@@H]1CN(C)CC1CC1 | -1.1 | 89.2* | -13.1 | . | -20.1[16.7 µM] | .
O=C(CN1CCN(S(=O)(=O)c2ccc(Cl)cc2)CC1)NC(=O)NC1CCCCC1 | . | 0.0 | -3.8 | . | -10.5 | .
CCN(CC)c1ncnc2ccc(Br)cc12 | . | -1.3 | 36.2 | . | 86.6* | .
C[C@H](O)C#Cc1ccc([C@@H]2[C@@H](CO)N3CCCCN(CC4CC4)C[C@@H]23)cc1 | -1.3 | 7.9 | 10.5 | -0.2 | . | 4.4
O=C(Cc1cccc2ccccc12)NCC(=O)N1CCN(CC(=O)Nc2ccc(F)cc2)CC1 | 2.2 | 0.2 | . | -0.4 | 65.2* | .
Cc1cccc(NC2=NC(C)(C)N=C(N)N2)c1C | . | -4.6 | -4.0 | . | -20.6 | .
O=C(Nc1ccccc1)C1=C[C@H](C2CCCCC2)C[C@H](OCCCCO)O1 | -2.8 | -2.3 | -20.7 | 0.3 | -84.2 | 3.6
O=C1NN=C2CCCCCCCCCCC12 (stereo not given) | 1.4 | -0.3 | 1.8 | . | 58.2* | -27.3
SMILES | ERAP1 inh | Cneo AK release | PGC1a acetyl inh | FGF22 binding | Env fusion inh | rRNA inh HTS
Cc1ccc(-c2nc(C)c(C(=O)O)s2)cc1 | 1.5 | . | 5.6 | 43.4* | -64.5 | 6.7
C[C@@H]1CN([C@H](C)CO)C(=O)c2cc(NC(=O)Nc3ccc(C(F)(F)F)cc3)ccc2O[C@@H](C)CCCCO[C@H]1CN(C)C(=O)c1ccccc1 | 1.8 | -2.8 | -1.9 | -0.2 | 56.0*[16.7 µM] | -3.5
C[C@@H]1ON(C)[C@H]2C[C@H]3c4[nH]c5c(-c6ccccc6)cccc5c4CCN3C(=O)[C@@H]12 | -1.3 | . | . | -0.2 | -5.6 | -25.8
Cn1c(=O)n(-c2cccc(Cl)c2)c(=O)c2c3c(sc21)COC(C)(C)C3 | . | 1.4 | -4.7 | . | 113.6* | .
CC(C)(C)n1nnnc1C(c1ccccn1)N(Cc1ccccc1)Cc1ccc(Cl)cc1 (stereo not given) | . | -1.3 | -19.1 | . | 127.4* | .
C[C@H](NC(=O)c1nc[nH]c1C(=O)NC[C@@H](C)O)c1ccccc1 | 2.7 | -0.4 | . | 43.3* | 4.9 | 21.1
Cc1ccc(OCCn2c(=S)[nH]c3ccccc32)c(C(C)C)c1 | -1.1 | 96.6* | -7.9 | 0.2 | 20.9 | -30.7
Cc1ccc(/C=C/C(=O)O)cc1S(=O)(=O)Nc1ccccc1C(=O)O | -4.2 | . | -7.2 | 43.5* | 1.1 | 30.3
Cc1ccc(S(=O)(=O)Nc2ccc3c(c2)C(=O)N([C@H](C)CO)C[C@H](C)[C@@H](CN(C)S(=O)(=O)c2ccc(Cl)cc2)OCCCC[C@H](C)O3)cc1 | . | -0.8 | -10.7 | 30.6* | 31.2[16.7 µM] | -3.4
Cn1nc(-c2ccc(Cl)cc2)cc1NC(=O)Nc1ccccc1 | -1.3 | 2.6 | . | 0.2 | -15.4 | -44.5*
COc1ccc(NC(=O)Nc2ccc3c(c2)CC(=O)N([C@@H](C)CO)C[C@H](C)[C@H](CN(C)C(=O)Nc2cccc4ccccc24)O3)cc1 | . | 3.5 | -9.5 | 0.3 | 28.2[16.7 µM] | -1.2
O=C(Nc1ccc2c(c1)OCCO2)C1CCCN1S(=O)(=O)c1cccc2cccnc12 (stereo not given) | 1.6 | -1.0 | -3.9 | -0.1 | -23.6 | -0.2
COc1ccc(S(=O)(=O)N(C)C[C@H]2Oc3cc(C4=CCCC4)ccc3S(=O)(=O)N([C@H](C)CO)C[C@@H]2C)cc1 | -1.2 | -9.7 | ? | 0.4 | -17.6[16.7 µM] | 1.6
COc1cccc(/C=N/Nc2nc3ccccc3[nH]2)c1OC | -3.6 | . | . | -0.2 | -45.1 | -24.6*
C[C@@H]1CCCCO[C@@H](CN(C)C(=O)CCCN(C)C)[C@H](C)CN([C@@H](C)CO)C(=O)c2cc(NS(=O)(=O)c3cccs3)ccc2O1 | 1.4 | -2.3 | -2.7 | 1.3* | -8.0[16.7 µM] | -1.5
COc1ccccc1N=CC1=C(O)CC(c2ccccc2)CC1=O (stereo not given) | 0.7 | 1.6 | . | -0.1 | -10.7 | 10.8
Clc1cccc(Cl)c1/C=N/Nc1c(Cl)cncc1Cl | -0.7 | . | -7.3 | -0.1 | -15.3 | -16.4*
CCOc1ccc2oc(C(=O)N(Cc3nnc(-c4ccccc4Cl)o3)C3CC3)c(C)c2c1 | -3.1 | . | 10.1 | -0.2 | 15.8 | 0.5
COc1ccc(/C=C/C(=O)OCC(=O)NCC2CCCO2)cc1 (stereo not given) | -2.2 | . | . | 44.0* | 1.7 | 8.7
CC(C)NC(=O)N(C)C[C@@H]1Oc2cc(-c3ccccc3)ccc2S(=O)(=O)N([C@H](C)CO)C[C@H]1C | 4.9 | -0.3 | 1.1 | 0.0 | -7.9[16.7 µM] | 1.9
CCc1ccc(NC(=O)CSc2nc3ccsc3c(=O)n2CCCCCC(=O)O)cc1 | 1.0 | . | . | 43.5* | 2.8 | 0.1
O=C(Cc1ccccc1[N+](=O)[O-])NCc1ccco1 | 1.1 | . | . | 43.6* | -11.7 | 8.8
CC1(Cc2ccc(Cl)cc2)C(=O)Nc2ccc(-c3cccnc3)cc21 (stereo not given) | -0.7 | 0.4 | 45.9* | 0.0 | 68.9* | -31.2
COC(=O)c1ccc(CN2CCC(CO)(Cc3cccc(OC)c3)CC2)cc1 | 5.2 | . | . | 0.2 | 1.7 | 3.2

Bioassay records from PubChem.
